High-throughput results from PubChem BioAssay.
MLL AF4-AF9 inh: MLL-AF4/AF9 protein interaction inhibition. P42568. AlphaScreen, biotin-AF4 peptide binding to FLAG-AF9. inhibition, % at 10 µM. actives 0.47% (n = 350,000);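 active means every replicate reaching a set inhibition limit, whatever the replicate mean, cut at about 25% in these data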;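 further: 0% = plate neutral control median and 100% = total signal loss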
Target sequence (P42568 whole entry, looked up): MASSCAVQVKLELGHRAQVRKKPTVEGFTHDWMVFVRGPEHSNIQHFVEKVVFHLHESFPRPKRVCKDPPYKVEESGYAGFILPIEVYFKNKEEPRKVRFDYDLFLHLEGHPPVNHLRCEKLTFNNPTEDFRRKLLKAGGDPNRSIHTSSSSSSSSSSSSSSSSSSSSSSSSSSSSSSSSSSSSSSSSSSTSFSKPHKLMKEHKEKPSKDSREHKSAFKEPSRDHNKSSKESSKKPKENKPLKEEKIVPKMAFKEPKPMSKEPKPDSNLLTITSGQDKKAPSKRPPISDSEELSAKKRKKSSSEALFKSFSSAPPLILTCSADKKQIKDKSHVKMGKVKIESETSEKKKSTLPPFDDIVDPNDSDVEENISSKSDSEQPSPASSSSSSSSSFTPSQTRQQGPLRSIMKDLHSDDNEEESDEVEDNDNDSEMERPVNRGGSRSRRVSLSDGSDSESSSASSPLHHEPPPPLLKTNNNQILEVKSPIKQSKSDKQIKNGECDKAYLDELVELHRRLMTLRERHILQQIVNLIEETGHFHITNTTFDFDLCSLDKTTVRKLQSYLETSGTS
EWS-Fli inh: EWS/Fli transcriptional activity inhibition | A673 NR0B1-luciferase reporter, viability-normalised | inhibition, % at 12.6 µM | actives 0.67% (n = 350,000) | AID 651661;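 active means mean inhibition of at least 50% after viability correction, with every replicate also passing that limit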;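 further: firefly luciferase signal divided by Alamar Blue viability fluorescence both relative to DMSO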
Glyco luc inh: N-linked glycosylation inhibition. D54 ERlucT glycosylation luciferase reporter, 24 h; percent of 100 nM tunicamycin response. reporter increase, % at 12.5 µM. actives 0.23% (n = 360,000). AID 588692;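 active means mean luciferase reporter signal, scaled so untreated is 0 and the glycosylation-blocking control 100, at or above a set limit in every replicate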;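 further: luciferase carries N-glycosylation sites so blocking glycosylation raises the light; 0% = median of neutral control wells and 100% = median of 100 nM tunicamycin wells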
HIV Env fusion: inhibitors of HIV Env-mediated cell fusion | actives 1.1% (n = 360,000) | inhibition, % at 12.3 µM | HeLa-JRFL Env/CEM21 cell fusion, luciferase | AID 651610;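 active means mean replicate inhibition score of at least 50 and every replicate individually at or above 50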;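 further: 0% = plate neutral controls and 100% = maraviroc near 300 nM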
PAX8 inh HTS: PAX8 transcriptional activity inhibition. RMG-I TPO-luciferase reporter, SteadyGlo, 24 h. inhibition, % at 12.6 µM. actives 1.2% (n = 360,000). AID 652154;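 active means mean replicate inhibition at least 60% with every replicate also reaching 60%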;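 further: luciferase light reporting Pax8 driven TPO promoter activity; plate controls were median of neutral control wells for no effect and mitoxantrone controls for full effect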
FN deposition inh: fibronectin deposition inhibition; inhibition, % at 12.6 µM; actives 0.086% (n = 350,000); AH1F fibroblasts, Alexa488-fibronectin deposition fluorescence, overnight; AID 743247;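 active means mean inhibition across replicates of 30% or more, regardless of how many single replicates reach that level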;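 further: positive control wells lacked labelled fibronectin entirely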
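Assay system: AH1F fibroblast monolayer, labelled fibronectin deposition. Amount: 10000 cells per well. Also added: labelled fibronectin 24 nM. Compound: single-point pinned compound. Incubation: cell attachment 1 h, compound and FN exposure overnight. Detection: fluorescence after three HBSS washes, excitation 485 nm, emission 525 nm. Read-out: inhibition of fibronectin deposition signal.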
The depositor's hits bear a star; ? = inconclusive; . = no result shown; [ ] = dose if it differs, or a comment. Rows were chosen to be rich in hits. Some 2.5% of all compounds tested hit in one or more screens of this group.

SMILES	MLL AF4-AF9 inh	EWS-Fli inh	Glyco luc inh	HIV Env fusion	PAX8 inh HTS	FN deposition inh
CCCCCc1ccc(OCCCC[n+]2ccc(C)cc2)c(CCCCC)c1	?	33	3	55*	74*	10
CC1(Cc2ccccc2Cl)C(=O)Nc2cc(-c3ccccc3Cl)ccc21 (stereo not given)	8	-3	-4	-3	4	7
CC1(C(=O)NCc2ccccc2)CCC(=O)N1C1CCN(Cc2ccccc2)CC1 (stereo not given)	-3	-11	.	?	-21	2
COc1ccc(NC(=O)Nc2ccc3c(c2)CC(=O)N([C@@H](C)CO)C[C@H](C)[C@H](CN(C)Cc2ccc(-c4ccccc4)cc2)O3)cc1	1	9	.	19[16.7 µM]	22	.
CC(=O)OC[C@]12CC[C@H]3[C@@](C)(CC[C@H]4C(C)(C)CCC[C@]34C)[C@@H]1CC(C1=CC(=O)OC1O)O2 (stereo not given in full)	3	56*	-24	.	.	.
Cc1ccc(-n2nnnc2SCn2nnc3ccccc3c2=O)c(C)c1	.	.	1	75*	.	.
COc1ccc(S(=O)(=O)Nc2ccc3c(c2)C(=O)N([C@H](C)CO)C[C@H](C)[C@@H](CN(C)Cc2ccc(Cl)c(Cl)c2)OCCCC[C@@H](C)O3)cc1	-1	35	.	.	94*	.
C[C@@H]1CN([C@H](C)CO)C(=O)c2cc(NS(=O)(=O)c3ccc(F)cc3)ccc2O[C@@H](C)CCCCO[C@H]1CN(C)Cc1ccccc1	3	5	.	3[16.7 µM]	77*	-1
C[C@@H]1CN([C@@H](C)CO)C(=O)c2cc(N(C)C)ccc2O[C@@H]1CN(C)Cc1ccc(Oc2ccccc2)cc1	.	-9	.	27[16.7 µM]	84*	13
C[C@H](CO)N1C[C@H](C)[C@@H](CN(C)Cc2ccc(Cl)c(Cl)c2)OCCCC[C@H](C)Oc2ccc(NC(=O)NC3CCCCC3)cc2C1=O	0	19	.	45[16.7 µM]	1	.
O=C(NCC[C@@H]1CC[C@H](NS(=O)(=O)c2cccc(F)c2)[C@H](CO)O1)C1CC1	-1	-8	.	-8[16.7 µM]	-2	8
C[C@@H]1CN([C@H](C)CO)C(=O)c2cccc(NC(=O)c3ccncc3)c2O[C@H]1CN(C)Cc1ccc(-c2ccccc2)cc1	8	11	.	.	0	11
CCCCP(=O)(CCCC)CCP(=O)(c1ccccc1)c1ccccc1	4	-9	1	-35	-11	7
C[C@H]1CN([C@@H](C)CO)C(=O)c2cc(NC(=O)Nc3ccc(C(F)(F)F)cc3)ccc2O[C@@H]1CN(C)Cc1ccccc1	3	0	.	-3[16.7 µM]	10	.
O=C(Nc1ccc(F)cc1)c1nc(S(=O)(=O)Cc2ccccc2)ncc1Cl	-9	56*	-10	10	104*	-1
CCCN1[C@@H]2c3cccc(=O)n3C[C@@H]2[C@@H](CO)[C@@H]1C(=O)N[C@H](C)c1ccccc1	0	.	.	.	-22	.
COc1ccccc1CNC(=S)Nc1ccc2nc(N3CCN(C)CC3)cc(C)c2c1	27*	21	3	2	-9	-1
CC(C)c1ccc(/C=N/Nc2ccc(C(=O)O)cc2)cc1	-6	75*	-15	66*	82*	2
COc1ccc(N2C(=O)N3[C@H](c4ccc(Br)cc4)[C@@H]4C(=O)N(C(C)(C)C)C(=O)[C@@H]4[C@]3(Cc3ccccc3)C2=O)cc1	2	6	-1	26	-3	-3
C#CCOCCOCCOCCNc1nc(N2CCN(C(=O)[C@H](CCCN=C(N)N)n3cc(C(N)[C@@H](C)CC)nn3)CC2)nc(N2CCN(C(=O)[C@H](CC(N)=O)n3cc([C@@H](N)CC(N)=O)nn3)CC2)n1 (stereo not given in full)	25*	-10	1	17	-14	-14
CNC[C@@H]1Oc2ccc(NC(=O)NC3CCCCC3)cc2C(=O)N([C@@H](C)CO)C[C@H]1C	-3	1	.	.	10	8
CCC(=O)OCC(=O)N=c1sccn1Cc1ccccc1Cl	-1	5	1	9	9	-2
CC(C)NC(=O)[C@@]1(c2ccc([N+](=O)[O-])cc2)CC(=O)N(CC23CC4CC(CC(C4)C2)C3)[C@@H]1c1ccc(CO)cc1	13	-4	.	-1[16.7 µM]	15	.
COc1ccc(C[C@H]2CN3C(=NC[C@@H]3Cc3ccc(O)cc3)N2CCNC(=O)c2ccc(C)c(Br)c2)cc1	29*	25	4	-142	-19	6
C[C@H](CO)N1C[C@H](C)[C@H](CN(C)Cc2ccc(C(F)(F)F)cc2)OCCCC[C@H](C)Oc2ccc(NS(=O)(=O)c3ccccc3)cc2C1=O	5	10	.	18[16.7 µM]	99*	19
SMILES	MLL AF4-AF9 inh	EWS-Fli inh	Glyco luc inh	HIV Env fusion	PAX8 inh HTS	FN deposition inh
C[C@@H]1CCCCO[C@H](CN(C)Cc2ccccc2)[C@H](C)CN([C@@H](C)CO)C(=O)c2cc(NS(=O)(=O)c3ccc(F)cc3)ccc2O1	8	-14	.	3[16.7 µM]	48	-2
O=C(CSc1nnc(CNc2ccc(F)cc2)o1)N1c2ccccc2Sc2ccccc21	.	.	-6	64*	.	10
O=C(C1CCCC1)N1CC(=O)N2[C@H](CO)[C@@H](c3ccc(-c4ccccc4F)cc3)[C@@H]2C1	.	-15	.	.	.	12
O=C(Nc1ccc(F)cc1)c1sccc1SCc1cccc(C(F)(F)F)c1	.	.	-5	31	.	-11
OC1(c2ccc(OC(F)F)cc2)CSC(=Nc2cccnc2)N1C1CC1 (stereo not given)	.	.	-3	75*	7	9
COc1ccc(-c2cc(-c3nc4ccccn4c3NCc3ccccc3)ccc2OC)cc1	16	76*	-15	?	102*	29
CN1c2ccc(Br)cc2[C@H]2[C@H](CCN2S(=O)(=O)c2cccc(F)c2)[C@H]1CO	-1	11	.	.	7	1
COCC(=O)N1C[C@@H](C)[C@H](OC)CN(C)C(=O)c2ccc(NC(=O)Nc3ccccc3)cc2OC[C@@H]1C	-2	-4	.	21[16.7 µM]	.	10
CNC(=O)c1nnsc1S(=O)(=O)c1ccc(Cl)cc1	-1	58*	-14	13	107*	.
C[C@@H]1CCCCO[C@H](CN(C)C(=O)Nc2ccc(C(F)(F)F)cc2)[C@H](C)CN([C@@H](C)CO)C(=O)c2cc(NS(=O)(=O)c3ccc(F)cc3)ccc2O1	-1	15	.	3[16.7 µM]	68*	5
COc1ccc(/C=C/C(=O)c2ccc(O)cc2)cc1CN1CCOCC1	.	.	-9	7	38	-1
COc1cc(OC)c2c(-c3cccc(-c4ccc(C(C)=O)cc4)c3)cc(=O)oc2c1	.	.	1	.	.	.
COc1ccc(NC(=O)Nc2ccc3c(c2)CC(=O)N([C@H](C)CO)C[C@H](C)[C@@H](CN(C)Cc2ccc(Oc4ccccc4)cc2)O3)cc1	3	5	.	-1[16.7 µM]	69*	.
CCCCC[C@@H](C)N1C[C@@H](COCc2ccccc2)Oc2cc(N3CC[C@@H](N(C)C)C3)ccc2S1(=O)=O	12	19	.	8	17	.
Cc1nc2ccc(NC(=O)c3cc(S(=O)(=O)N(C)c4ccccc4)ccc3Cl)cc2s1	.	.	-7	87*	.	13
O=C(Nc1cc2c3c(c1)CC(=O)N3CCC2)c1ccc(Cl)cc1	8	-30	7	85*	-46	-3
N/C(=N\C(=S)Nc1ccccc1)c1ccccc1	43*	-96	-5	-93	-212	-1
